This note sets out measurements from ChEMBL document CHEMBL1126266, “Dopaminergic and serotonergic activities of imidazoquinolinones and related compounds” (J Med Chem, 1992).

Assay [1] deals with T1, D(2) dopamine receptor (Rattus norvegicus, UniProt P61169). In words: Ability to displace [3H]raclopride from dopamine receptor D2 in rat striatal homogenates. The procedure, abridged: (§1)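 Rat striatal homogenate (1:300) incubated with [3H]raclopride (80 Ci/mmol) 1 h at room temperature. Filtered over PEI-pretreated filters, rinsed with 50 mM Tris pH 7.4, counted by liquid scintillation. Nonspecific binding with 1 μM haloperidol. IC50 by log-probit analysis from at least four concentrations in triplicate; Ki calculated from IC50.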
T1 sequence (P61169 whole entry): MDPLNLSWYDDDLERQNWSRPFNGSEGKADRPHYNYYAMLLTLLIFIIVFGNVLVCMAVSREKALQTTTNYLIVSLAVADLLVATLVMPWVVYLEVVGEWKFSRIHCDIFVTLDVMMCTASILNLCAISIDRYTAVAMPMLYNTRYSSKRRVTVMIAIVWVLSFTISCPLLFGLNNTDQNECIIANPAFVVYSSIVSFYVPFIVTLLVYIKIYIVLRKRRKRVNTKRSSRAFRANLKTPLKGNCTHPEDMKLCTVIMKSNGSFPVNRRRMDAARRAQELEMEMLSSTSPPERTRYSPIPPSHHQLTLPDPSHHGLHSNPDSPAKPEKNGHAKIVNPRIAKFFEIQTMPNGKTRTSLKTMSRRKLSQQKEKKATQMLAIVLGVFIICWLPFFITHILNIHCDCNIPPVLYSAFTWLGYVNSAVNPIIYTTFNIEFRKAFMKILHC

Assay [2] relates to Rattus norvegicus. The assay is described as follows: Percent change in DOPA levels in rat brain following 1 mg/kg administration. The format is functional. A digest of the protocol: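 Upjohn CF-1 rats given drug or vehicle sc. Fifteen minutes later, m-hydroxybenzylhydrazine 100 mg/kg ip was given as decarboxylase inhibitor. Control and test groups (n = 6 each) compared by unpaired t test.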

Assay [3] deals with Rattus norvegicus. In words: Percent change in 5-HTP levels in rat brain following 1 mg/kg administration.
For assay [4], the target named is T2, 5-hydroxytryptamine receptor 1A (Homo sapiens) (UniProt P08908).
T2 sequence (whole entry): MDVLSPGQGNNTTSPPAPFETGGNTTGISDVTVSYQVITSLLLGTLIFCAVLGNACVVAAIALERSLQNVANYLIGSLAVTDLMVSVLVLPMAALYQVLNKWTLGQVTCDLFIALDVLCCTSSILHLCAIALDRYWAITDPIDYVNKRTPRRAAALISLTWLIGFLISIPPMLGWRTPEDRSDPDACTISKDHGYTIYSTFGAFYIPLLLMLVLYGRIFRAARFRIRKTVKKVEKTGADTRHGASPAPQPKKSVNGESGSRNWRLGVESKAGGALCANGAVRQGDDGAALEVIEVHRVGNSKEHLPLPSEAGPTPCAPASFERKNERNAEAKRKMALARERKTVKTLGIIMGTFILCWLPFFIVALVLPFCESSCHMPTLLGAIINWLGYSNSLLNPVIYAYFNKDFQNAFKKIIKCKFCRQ
The assay is described as follows: Dose required to reduce neuronal firing of 5-HT1A cells by 50%. It counts as functional. The procedure, abridged: (§2)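 Male Sprague-Dawley rats (280-330 g) under chloral hydrate 400 mg/kg ip. Extracellular recording from dorsal raphe neurons (biphasic spikes, about 0.8–2.5 spikes/s), location confirmed by dye deposit. Drug in distilled water given iv via femoral vein.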

Assay [5] in a line: Dose required to reduce neuronal firing of DA cells by 50%. It counts as functional. A digest of the protocol:
(§3)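 Male Sprague-Dawley rats (280-330 g) anesthetized with chloral hydrate 400 mg/kg ip. Extracellular recording from substantia nigra pars compacta neurons (action potential >2.5 ms), site verified histologically. Drug in distilled water given iv via femoral vein. Firing rate measured by integrated ratemeter.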

For assay [6], the target named is T1, D(2) dopamine receptor. The assay is described as follows: Compound was evaluated for its ability to displace [3H]raclopride from dopamine receptor D2 in rat striatal homogenates. A digest of the protocol: as §1
In assay [7] the target is T1, D(2) dopamine receptor. In words: Compound was evaluated for its ability to displace [3H]raclopride from Dopamine receptor D2 in rat striatal homogenates. The procedure, abridged: as §1
For assay [8], the species on record is Rattus norvegicus. In words: Dose required to reduce neuronal firing of dopaminergic cells by 50%. The format is functional. The procedure, abridged: as §3
Assay [9] is filed under the species Rattus norvegicus. In words: Dose required to reduce neuronal firing of serotonergic cells by 50%. The format is functional. The procedure, abridged:
as §2

For `CCCN(CCC)C1Cc2cccc3nc(SC)n(c23)C1` (stereo not drawn), the Ki (usually a dissociation constant, usually derived from enzyme kinetics or from competition with a known ligand) at D(2) dopamine receptor [1] is above 1000 nM.

For the compound `CCCN(CCC)C1Cc2cccc3oc(=O)n(c23)C1` (stereo not drawn), the affinity at D(2) dopamine receptor [1] corresponds to a Ki of 899 nM. Also, the figures for the Change with Rattus norvegicus [2] and in the assay on Rattus norvegicus [3] were -27% and -6%, respectively.

Turning to `CN(C)C1Cc2cccc3nc(O)n(c23)C1` (stereo not drawn), the inhibition constant (Ki) at D(2) dopamine receptor [1] is above 10000 nM.

For the compound `CN1CCc2cccc3c2[C@H]1Cc1ccc(O)c(O)c1-3` [APOMORPHINE], the Change with Rattus norvegicus [2] is -55%; in the assay on Rattus norvegicus [3], 4%.

Regarding `CCCN(CCC)C1Cc2cccc3c2N(C1)C(=O)CO3.O=C(O)/C=C/C(=O)O` (stereo not drawn), the values for the Change in the assay on Rattus norvegicus [2] and in the assay on Rattus norvegicus [3] were -18% and -12%, respectively.

In the case of `CCCN(CCC)C1Cc2cccc3nc(O)n(c23)C1.Cl` (stereo not drawn), the ED50 (commonly the dose that gives a 50% effect, or the effect in half of the subjects) turned out to be 0.34 mg/kg in assay [4] and 0.005 mg/kg in assay [5]. The Ki at D(2) dopamine receptor [1] was found to be 207 nM. Also, the Change was -34% in the assay with Rattus norvegicus [2] and 12% in the assay with Rattus norvegicus [3].

Regarding `CCCCNC1Cc2cccc3[nH]c(=O)n(c23)C1` (stereo not drawn), the Ki on D(2) dopamine receptor [6] was above 10000 nM.

Compound `CCCCN(CCCC)C1Cc2cccc3nc(O)n(c23)C1` (stereo not drawn) registered an inhibition constant (Ki) on D(2) dopamine receptor [1] above 10000 nM.

As to `NC1Cc2cccc3nc(O)n(c23)C1` (stereo not drawn), the Ki at D(2) dopamine receptor [1] is above 10000 nM.

Regarding `CCCN(CCC)C1Cc2cccc3ncn(c23)C1` (stereo not drawn), in assay [5], the ED50 amounted to 0.219 mg/kg. For the same compound, the Ki at D(2) dopamine receptor [1] was above 1000 nM. Further, the Change with Rattus norvegicus [2] was -12%; in the assay on Rattus norvegicus [3], -7%.

In the case of `CCCN(CCC)C1Cc2cccc3c2N(C1)C(=O)C3` (stereo not drawn), the Ki on D(2) dopamine receptor [1] came to 1080 nM. Further, the results for the Change in the assay with Rattus norvegicus [2] and in the assay with Rattus norvegicus [3] were -53% and -11%, respectively.

At D(2) dopamine receptor [1], `CCCN(CCC)C1Cc2cccc3c2N(CC3)C1.O=C(O)/C=C/C(=O)O` (stereo not drawn) registered a Ki above 1000 nM. In addition, the Change in the assay on Rattus norvegicus [2] was -33%; with Rattus norvegicus [3], -13%.

As to `CCCN(CCC)C1Cc2cccc3c2n(c(=O)n3C)C1` (stereo not drawn), at D(2) dopamine receptor [6], the affinity, expressed as Ki, was 924 nM.

For the compound `CCCN(CCC)C1Cc2cccc3c2N(C1)C(=O)OC3.Cl` (stereo not drawn), the Ki on D(2) dopamine receptor [1] was 292 nM. The Change was -36% in the assay on Rattus norvegicus [2] and -13% in the assay with Rattus norvegicus [3].

Turning to `CCCNC1Cc2cccc3nc(O)n(c23)C1.Cl` (stereo not drawn), the results for the ED50 in assay [4] and in [5] were 0.65 mg/kg and 0.036 mg/kg, respectively. The compound also came in with a Ki at D(2) dopamine receptor [1] of 1040 nM.

At D(2) dopamine receptor [7], `CCCN(CCC)C1Cc2cccc3nc(C)n(c23)C1` (stereo not drawn) came in with a Ki above 1000 nM.

On to `CCCCN(CCC)C1Cc2cccc3nc(O)n(c23)C1` (stereo not drawn), for which the Ki at D(2) dopamine receptor [1] is 167 nM.

Compound `C=CCNC1Cc2cccc3nc(O)n(c23)C1` (stereo not drawn) registered a Ki at D(2) dopamine receptor [1] of 363 nM.

Compound `CCCN(CCC)C1Cc2cccc3c2N(CC(=O)N3)C1.Cl` (stereo not drawn) registered a median effective dose (ED50) in assay [5] of 0.039 mg/kg. This compound returned a Ki at D(2) dopamine receptor [1] of 30 nM. The values for the Change in the assay with Rattus norvegicus [2] and in the assay on Rattus norvegicus [3] were -52% and 16%, respectively.

Compound `CCCN(CCC)C1Cc2cccc3ccn(c23)C1.O=C(O)/C=C/C(=O)O` (stereo not drawn) showed a 50% effective dose (ED50) in assay [5] of 0.083 mg/kg. This compound came in with a Ki at D(2) dopamine receptor [1] of 210 nM. For the same compound, the Change in the assay with Rattus norvegicus [2] is recorded as -29%; in the assay on Rattus norvegicus [3], -14%.

As to `CCCN(CCC)C1Cc2cccc3c2N(C1)C(=O)NC3` (stereo not drawn), the ED50 in [4] was 0.0034 mg/kg; in assay [5] it was 0.212 mg/kg. The compound further returned a Ki on D(2) dopamine receptor [1] above 1000 nM. Moreover, the Change in the assay on Rattus norvegicus [2] is on record as -13%; in the assay with Rattus norvegicus [3], -45%.

Consider `Br.CCCN(CCC)[C@@H]1Cc2cccc3nc(O)n(c23)C1`, for which the Ki at D(2) dopamine receptor [6] was 68 nM. In addition, the Change in the assay with Rattus norvegicus [2] is -50%; with Rattus norvegicus [3], -1.2%. The ED50 in the assay filed under Rattus norvegicus [8] came to 0.0014 mg/kg; in the assay filed under Rattus norvegicus [9], 0.107 mg/kg.

Regarding `CCCN(CCC)C1Cc2cccc3c2N(C1)C(=O)C3=O` (stereo not drawn), at D(2) dopamine receptor [1], the Ki is above 1000 nM. In addition, the figures for the Change in the assay on Rattus norvegicus [2] and with Rattus norvegicus [3] were -46% and -7%, respectively.

`CCCN(CCC)[C@H]1Cc2cccc3nc(O)n(c23)C1.Cl` registered an ED50 in assay [5] above 1 mg/kg. The Ki on D(2) dopamine receptor [6] is above 1000 nM. In addition, the Change was found to be 0.3% in the assay with Rattus norvegicus [2] and 6.4% with Rattus norvegicus [3].

`Oc1nc2cccc3c2n1CC(N(CC1CC1)CC1CC1)C3` (stereo not drawn) came in with a Ki on D(2) dopamine receptor [1] of 7730 nM.

Compound `CCCN(CCC)C1Cc2cccc3nc(S)n(c23)C1` (stereo not drawn) came in with a Ki on D(2) dopamine receptor [1] of 40 nM. Also, the Change with Rattus norvegicus [2] is recorded as -38%; with Rattus norvegicus [3] it was -7%.

As for `CCCN(CCC)C1Cc2cccc3[nH]c(=O)c(=O)n(c23)C1.Cl` (stereo not drawn), the ED50 in assay [5] was determined as 0.088 mg/kg. Moreover, the affinity on D(2) dopamine receptor [1], expressed as Ki, was 150 nM. For the same compound, the Change in the assay on Rattus norvegicus [2] is -37%; in the assay on Rattus norvegicus [3], 6%.

`CCCN(CCC)C1Cc2cccc3ccc(=O)n(c23)C1` (stereo not drawn) had an inhibition constant (Ki) at D(2) dopamine receptor [1] of 315 nM. Also, the Change with Rattus norvegicus [2] is -40%; with Rattus norvegicus [3], -18%.

Turning to `Oc1nc2cccc3c2n1CC(NCC1CC1)C3` (stereo not drawn), the Ki on D(2) dopamine receptor [1] is 4000 nM.

As for `CCCN(CCC)C1Cc2cccc3c2N(C1)C(=O)CN3` (stereo not drawn), the affinity at D(2) dopamine receptor [1] corresponds to a Ki of 80 nM. Also, the results for the Change in the assay on Rattus norvegicus [2] and in the assay with Rattus norvegicus [3] were -37% and -32%, respectively.

On D(2) dopamine receptor [1], `C=CCN(CC=C)C1Cc2cccc3nc(O)n(c23)C1` (stereo not drawn) yielded a Ki above 10000 nM.

In the case of `CCCN(Cc1ccccc1)C1Cc2cccc3[nH]c(=O)n(c23)C1` (stereo not drawn), the Ki on D(2) dopamine receptor [1] came out at 1910 nM.

For the compound `CCCN(CCC)C1Cc2cccc3c2N(CCC3)C1` (stereo not drawn), on D(2) dopamine receptor [1], the Ki was determined as 35 nM.

As to `CCCN(CCC)C1Cc2cccc3c2N(C1)C(=O)CC3` (stereo not drawn), the Ki on D(2) dopamine receptor [1] came out at 83 nM. The Change in the assay with Rattus norvegicus [2] is -41%; in the assay on Rattus norvegicus [3], -48%.
